# Experimental data published in ChEMBL document CHEMBL4706601, “The endocannabinoid system dual-target ligand N-cycloheptyl-1,2-dihydro-5-bromo-1-(4-fluorobenzyl)-6-methyl-2-oxo-pyridine-3-carboxamide improves disease severity in a mouse model of multiple sclerosis” (Eur J Med Chem, 2020).
# The source made the active and inactive calls.
# Tests used:
# [1] = target: T1, Cannabinoid receptor 2 (Homo sapiens, UniProt P34972); test: Displacement of [3H]CP55940 from recombinant human CB2R expressed in CHO cell membranes incubated for 90 mins; design: species or system Membrane
# T1 sequence (P34972 whole entry): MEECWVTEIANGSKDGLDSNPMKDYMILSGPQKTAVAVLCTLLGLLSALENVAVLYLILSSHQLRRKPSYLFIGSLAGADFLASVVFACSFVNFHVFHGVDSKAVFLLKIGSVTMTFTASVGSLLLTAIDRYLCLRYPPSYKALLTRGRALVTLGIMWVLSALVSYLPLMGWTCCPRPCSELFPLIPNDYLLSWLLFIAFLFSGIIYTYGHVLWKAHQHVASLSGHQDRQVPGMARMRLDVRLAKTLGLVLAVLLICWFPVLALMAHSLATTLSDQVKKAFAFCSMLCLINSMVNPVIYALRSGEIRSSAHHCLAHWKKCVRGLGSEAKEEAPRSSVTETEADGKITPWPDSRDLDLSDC
# [2] = target: T2, Monoacylglycerol lipase ABHD6 (Homo sapiens, UniProt Q9BV23); test: Inhibition of human ABHD6 expressed in HEK293 cells using 2-OG as substrate preincubated for 30 mins followed by substrate addition and measured after 5 mins by liquid scintillation spectroscopy; assay type: cell-based
# T2 sequence (Q9BV23 whole entry): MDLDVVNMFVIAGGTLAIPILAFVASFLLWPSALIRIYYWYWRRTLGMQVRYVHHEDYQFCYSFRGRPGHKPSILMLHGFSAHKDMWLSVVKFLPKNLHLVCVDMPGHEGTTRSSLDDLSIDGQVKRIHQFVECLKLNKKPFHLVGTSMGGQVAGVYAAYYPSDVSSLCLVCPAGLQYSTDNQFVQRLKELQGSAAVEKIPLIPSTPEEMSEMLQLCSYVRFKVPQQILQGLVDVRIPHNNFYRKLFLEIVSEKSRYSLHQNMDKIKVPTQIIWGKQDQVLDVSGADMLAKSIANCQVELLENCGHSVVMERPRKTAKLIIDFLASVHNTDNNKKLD
# In short: (§1)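 Homogenates (40 µg) from HEK293 stably expressing hABHD6 or hABHD12 pre-incubated with compound 30 min at 37 °C in […], 0.1% BSA, pH 7.6; then 10 μM 2-OG for 5 min at 37 °C. Aqueous phase tritium counted after CHCl3:MeOH stop; no-enzyme blanks and non-transfected HEK293 hydrolysis subtracted. Controls WWL70 10 μM, THL 20 μM.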
# [3] = target: T3, Lysophosphatidylserine lipase ABHD12 (Homo sapiens, UniProt Q8N2K0); test: Inhibition of human ABHD12 expressed in HEK293 cells using 2-OG as substrate preincubated for 30 mins followed by substrate addition and measured after 5 mins by liquid scintillation spectroscopy; assay type: cell-based; in short: as §1
# T3 sequence (Q8N2K0 whole entry): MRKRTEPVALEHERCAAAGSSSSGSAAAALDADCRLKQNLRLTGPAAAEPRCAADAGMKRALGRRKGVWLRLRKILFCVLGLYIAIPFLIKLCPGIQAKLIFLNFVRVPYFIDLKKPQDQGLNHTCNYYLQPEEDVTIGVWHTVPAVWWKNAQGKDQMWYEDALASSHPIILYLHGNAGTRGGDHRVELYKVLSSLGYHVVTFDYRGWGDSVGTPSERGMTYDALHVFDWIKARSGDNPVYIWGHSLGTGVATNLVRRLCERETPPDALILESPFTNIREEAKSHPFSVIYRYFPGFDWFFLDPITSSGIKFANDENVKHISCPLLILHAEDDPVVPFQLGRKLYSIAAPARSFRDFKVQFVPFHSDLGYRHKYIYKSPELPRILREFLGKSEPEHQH
# [4] = target: T4, Cannabinoid receptor 1 (Homo sapiens, UniProt P21554); test: Displacement of [3H]CP55940 from recombinant human CB1R expressed in CHO cell membranes incubated for 90 mins; design: species or system Membrane
# T4 sequence (P21554 whole entry): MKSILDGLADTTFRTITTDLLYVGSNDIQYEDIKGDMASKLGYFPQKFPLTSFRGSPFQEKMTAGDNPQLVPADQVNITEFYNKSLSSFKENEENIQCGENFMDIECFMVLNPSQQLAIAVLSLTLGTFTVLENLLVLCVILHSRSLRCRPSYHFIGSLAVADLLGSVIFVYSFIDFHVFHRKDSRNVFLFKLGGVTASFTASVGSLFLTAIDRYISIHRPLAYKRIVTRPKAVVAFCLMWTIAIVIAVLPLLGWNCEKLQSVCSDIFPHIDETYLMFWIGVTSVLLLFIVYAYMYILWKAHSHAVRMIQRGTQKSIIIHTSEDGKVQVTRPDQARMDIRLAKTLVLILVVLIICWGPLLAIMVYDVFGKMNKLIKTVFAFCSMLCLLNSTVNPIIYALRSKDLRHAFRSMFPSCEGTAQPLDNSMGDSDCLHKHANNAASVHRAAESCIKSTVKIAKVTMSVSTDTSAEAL
# [5] = species on record: Homo sapiens; test: Selectivity index, ratio of Ki for human CB1R expressed in CHO cell membranes to Ki for human CB2R expressed in CHO cell membranes; assay type: cell-based
# [6] = target: T4, Cannabinoid receptor 1; test: Agonist activity at human CB1R expressed in CHO cell membranes after 90 mins by [35S]GTPgammaS assay; assay type: functional, Membrane
# In short: (§2)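 In-house CHO membranes expressing hCB1 or hCB2 (10 µg) in 50 mM Tris-HCl, 3 mM MgCl2, 0.2 mM EDTA, 100 mM NaCl, 0.5% fatty-acid-free BSA, pH 7.4, with 10 μM GDP and 0.1 nM [35S]GTPγS. Incubated 90 min at 30 °C; antagonist pre-incubated 30 min. Nonspecific binding with 10 μM GTPγS; bound label by filtration and counting; ≥3 experiments in triplicate.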
# [7] = target: T5, Fatty-acid amide hydrolase 1 (Homo sapiens, UniProt O00519); test: Inhibition of FAAH in human U937 cells using [ethanolamine-1-3H]AEA as substrate preincubated for 15 mins followed by substrate addition and measured after 15 mins by liquid scintillation spectroscopy; assay type: cell-based, U-937
# T5 sequence (O00519 whole entry): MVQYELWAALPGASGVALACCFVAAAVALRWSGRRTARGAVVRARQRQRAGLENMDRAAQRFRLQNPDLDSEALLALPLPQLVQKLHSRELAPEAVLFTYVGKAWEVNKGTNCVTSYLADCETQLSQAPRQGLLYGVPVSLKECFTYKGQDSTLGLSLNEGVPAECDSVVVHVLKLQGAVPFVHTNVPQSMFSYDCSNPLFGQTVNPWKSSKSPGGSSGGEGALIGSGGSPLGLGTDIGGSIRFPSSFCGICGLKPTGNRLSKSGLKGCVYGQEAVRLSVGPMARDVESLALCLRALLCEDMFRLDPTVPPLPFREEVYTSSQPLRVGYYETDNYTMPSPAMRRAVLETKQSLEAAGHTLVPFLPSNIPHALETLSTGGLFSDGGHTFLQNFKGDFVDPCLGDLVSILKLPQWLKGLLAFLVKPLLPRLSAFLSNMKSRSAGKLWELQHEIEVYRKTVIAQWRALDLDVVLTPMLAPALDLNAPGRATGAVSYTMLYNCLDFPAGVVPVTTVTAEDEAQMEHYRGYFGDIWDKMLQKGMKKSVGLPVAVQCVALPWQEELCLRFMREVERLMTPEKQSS
# In short: (§3)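 Intact U937 cells, 10^6 per condition, pre-incubated with compound 15 min at 37 °C with shaking (screen at 10 μM; full curves for hits). Substrate: 1 μM AEA with 1 nM [3H]AEA (FAAH) or 10 μM 2-OG with 5 nM [3H]2-OG (MAGL), 15 min at 37 °C. Stopped with CHCl3:MeOH 1:1, aqueous tritium counted; mean ± SD, ≥3 experiments in triplicate.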
# [8] = target: T1, Cannabinoid receptor 2; test: Agonist activity at human CB2R expressed in CHO cell membranes after 90 mins by [35S]GTPgammaS assay; assay type: functional, Membrane; in short: as §2
# [9] = target: T6, Monoglyceride lipase (Homo sapiens, UniProt Q99685); test: Inhibition of MAGL in human U937 cells using [glycerol-1,2,3-3H]2-OG as substrate preincubated for 15 mins followed by substrate addition and measured after 15 mins by liquid scintillation spectroscopy; assay type: cell-based, U-937; in short: as §3
# T6 sequence (Q99685 whole entry): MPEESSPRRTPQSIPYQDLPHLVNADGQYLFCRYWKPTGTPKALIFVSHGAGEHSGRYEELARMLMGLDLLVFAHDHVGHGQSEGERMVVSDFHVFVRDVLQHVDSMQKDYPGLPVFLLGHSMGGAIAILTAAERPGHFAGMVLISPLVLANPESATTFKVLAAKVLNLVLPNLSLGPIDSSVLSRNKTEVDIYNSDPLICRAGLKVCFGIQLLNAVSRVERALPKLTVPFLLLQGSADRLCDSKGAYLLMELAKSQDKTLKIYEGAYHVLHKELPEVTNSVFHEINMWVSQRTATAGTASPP
# [10] = target: T4, Cannabinoid receptor 1; test: Antagonist activity at human CB1R expressed in CHO cell membranes preincubated for 30 mins followed by GTPgammaS addition and measured after 90 mins by [35S]GTPgammaS assay; assay type: functional, Membrane; in short: as §2
# [11] = target: T1, Cannabinoid receptor 2; test: Inverse agonist activity at human CB2R expressed in CHO cell membranes after 90 mins by [35S]GTPgammaS assay; assay type: functional, Membrane; in short: as §2
# [12] = system: Mus musculus; test: In vivo agonist activity at CB1R in BALB/c mouse assessed as induction of analgesia at 5 mg/kg, ip measured after 1 hr by hotplate test; assay type: functional, organism-based
# In short: (§4)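 BALB/c mice given 5 mg/kg i.p. in DMSO (20 µL), tested 1 h later. Rectal temperature change from basal; catalepsy by bar test (4 cm bar, 120 s cut-off); locomotion by rotarod latency to fall at 4 rpm (120 s cut-off, 3 trials); analgesia by hot plate at 54-56 °C, first paw lick or shake. n = 5-20 per group.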
# [13] = system: Mus musculus; test: In vivo agonist activity at CB1R in BALB/c mouse assessed as reduction in spontaneous locomotion at 5 mg/kg, ip measured after 1 hr by rotarod test; assay type: functional, organism-based; in short: as §4
# [14] = system: Mus musculus; test: In vivo agonist activity at CB1R in BALB/c mouse assessed as catalpesy-like behaviour by measuring increase in immobility time at 5 mg/kg, ip measured after 1 hr by bar test; assay type: functional, organism-based; in short: as §4
# [15] = system: Mus musculus; test: In vivo agonist activity at CB1R in BALB/c mouse assessed as reduction in body temperature at 5 mg/kg, ip measured after 1 hr by tetrad test; assay type: functional, organism-based; in short: as §4
SMILES,Ki [1] [µM],IC50 [2] [µM],IC50 [3] [µM],Ki [4] [µM],Ratio Ki [5],EC50 [6] [µM],IC50 [7] [µM],EC50 [8] [µM],IC50 [9] [µM],EC50 [10] [µM],EC50 [11] [µM],Activity [12],Activity [13],Activity [14],Activity [15]
Cc1c(F)cc(C(=O)NC2CCCCCC2)c(=O)n1Cc1ccc(F)cc1,0.0057,> 10,> 10,0.0049,0.86,0.0432,> 10,0.0244,> 10,–,–,–,–,–,–
CO[C@@H]1O[C@H](CNC(=O)c2cc(Br)c(C)n(Cc3ccc(F)cc3)c2=O)[C@H](O)[C@H](O)[C@H]1O,> 10,> 10,> 10,> 10,–,–,> 10,–,> 10,–,–,–,–,–,–
Cc1c(-c2ccccc2)cc(C(=O)NC2CCCCCC2)c(=O)n1Cc1ccc(F)cc1,0.0057,> 10,> 10,0.176,–,–,0.56,–,> 10,0.00036,0.017,inactive,inactive,inactive,inactive
Cc1nc(OCc2ccc(F)cc2)c(C(=O)NC2CCCCCC2)cc1Br,0.0015,> 10,2.1,0.0761,–,0.586,> 10,0.0316,> 10,–,–,–,–,–,–
Cc1nc(OCc2ccc(F)cc2)c(C(=O)NC2CCCCCC2)cc1-c1ccc(F)cc1,0.531,> 10,> 10,4.6,–,–,> 10,–,> 10,–,–,–,–,–,–
Cc1c(Br)cc(C(=O)NC2CCNCC2)c(=O)n1Cc1ccc(F)cc1,> 10,> 10,> 10,> 10,–,–,> 10,–,> 10,–,–,–,–,–,–
Cc1c(Cl)cc(C(=O)NC2CCCCCC2)c(=O)n1Cc1ccc(F)cc1,0.0043,> 10,> 10,0.0037,0.86,0.00112,5.9,0.0033,> 10,–,–,–,–,–,–
